The source made the active and inactive calls.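 How the source made its calls: active means compounds cutting cell ATP signal whose AC50 is at most twice their top valid dose; inconclusive means flat curve with 30 to 70% signal loss, or poor fit; inactive means the rest.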 Where only a bound is given, the exact number is not on record here.

For orientation: AC50 means the midpoint of the concentration-response curve, whichever way the signal moves.

The test system of this test is MALME3 melanoma viability, CellTiter-Glo ATP luminescence, 24 h. Description: MALME3 melanoma cell viability loss, dose response, orthogonal assay for MITF inhibitor project, CellTiter-Glo luminescence, dry powder, set 3 (AID 624362). The procedure, abridged:
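Assay system: MALME3 melanoma cell line; Amount: 3000 cells/well; Medium: phenol-red-free IMDM supplemented with 10% FBS; Compound: multi-dose series, pinned; Timing: compound exposure at 37 °C, cells plated one day earlier; Technique: CellTiter-Glo ATP luminescence; Evaluation: cell viability inferred from cellular ATP level; Controls: parthenolide at 27 µM as positive control.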
On the technique in general: Cellular ATP, detected with luciferase, serves as a proxy for viable cell number.
In the case of `O=C1C=C(NS(=O)(=O)c2ccc(Br)cc2)C(=O)c2ccccc21`, the concentration at half-maximal activity (AC50) was 14.3 µM.

As for `NC1=C(NS(=O)(=O)c2ccc(Br)s2)C(=O)c2ccccc2C1=O`, the AC50 was > 70 µM (inactive).

Regarding `O=C1C=C(Nc2ccccc2)C(=O)c2ccccc21`, the half-maximal activity concentration (AC50) was 2.89 µM.

`O=C1C=C(NS(=O)(=O)c2ccccc2)C(=O)c2ccccc21`: the half-maximal activity concentration (AC50) was 11.6 µM.

With `O=C1C(Nc2ccccc2)=C(c2ccccc2)C(=O)c2ccccc21`, the half-maximal activity concentration (AC50) is 36 µM.

For `O=C1C=C(NS(=O)(=O)c2cccs2)C(=O)c2ccccc21`, the half-maximal activity concentration (AC50) was 15.3 µM.

For the compound `O=C1C(NS(=O)(=O)c2ccccc2)=C(c2ccccc2)C(=O)c2ccccc21`, the AC50 is > 70 µM (inactive).

Consider `COC1=C(NS(=O)(=O)c2cccs2)C(=O)c2ccccc2C1=O`, for which the AC50 was 23.4 µM.

On to `NC1=C(NS(=O)(=O)c2ccccc2)C(=O)c2ccccc2C1=O`, for which the AC50 was 15 µM.

On to `COC1=C(NS(=O)(=O)c2ccc(Br)cc2)C(=O)c2ccccc2C1=O`, for which the AC50 was 14.7 µM.

Turning to `NC1=C(NS(=O)(=O)c2cccs2)C(=O)c2ccccc2C1=O`, the AC50 was 16.8 µM.

Take `COC1=C(Nc2ccccc2)C(=O)c2ccccc2C1=O`: the concentration at half-maximal activity (AC50) is 7.46 µM.

For the origin of these results see PubChem BioAssay AID624362 (Broad Institute, 2012).
